The record followed here is PubChem BioAssay AID652163 (Broad Institute, 2013).

The term inhibition denotes the drop in the measured response relative to a control, in per cent.

About 500 (0.14%) of roughly 360,000 compounds were called active. Shown is part of a subset that was picked to be rich in actives. Values without a mark were called inactive.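 How the source made its calls: active means mean inhibition of at least 70% across replicates, with every replicate also reaching that level; inconclusive means mean inhibition reaches 70% but some replicates fall short; inactive means mean inhibition below 70%.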

Chain of Protein S100-A4 (Homo sapiens) (P26447 whole entry, looked up): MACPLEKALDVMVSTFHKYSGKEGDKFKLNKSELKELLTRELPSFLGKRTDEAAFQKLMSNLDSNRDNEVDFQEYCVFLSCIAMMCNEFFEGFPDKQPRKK

In the experiment the target is Protein S100-A4 (Homo sapiens) (UniProt P26447). As to the kind of experiment: human S100A4 protein-peptide interaction blockers – biochemical, fluorescence polarization, TAMRA-MyoIIA peptide, primary screen (AID 652163). The note with it: at 10.7 µM, active compounds read high. The gist of the method:
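Material: S100A4 monomer protein | Medium: HEPES pH 7.2 with CaCl2, KCl, NaCl, DTT, Triton | Reagent: Labelled myosin peptide probe, 5 nM | Doses: One dose per compound | Times: 5 min incubation before reading | Benchmarks: Neutral control DMSO, positive control TFP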
On the technique in general: Fluorescence polarisation rises when a labelled molecule tumbles more slowly, as on binding a larger partner.
On to `Cn1c(=O)n(C)c2cc(S(=O)(=O)Nc3ccc(F)cc3)ccc21`, for which the inhibition was 0.871%.
The figure for `O=C(Nc1ccccc1F)N[C@H]1CC[C@@H](CCNS(=O)(=O)c2ccc(F)cc2)O[C@@H]1CO` is -5.07%; for `CO[C@@H]1CN(C)C(=O)c2cc(NC(=O)C3CCC3)ccc2OC[C@H](C)N(C(=O)CN(C)C)C[C@@H]1C` it is 1.09%.
As for `N#C[C@@H]1[C@H](c2ccccc2C2=CCCCC2)[C@@H](CO)N1S(=O)(=O)c1cccc(F)c1`, the inhibition is 124% (active).
As for `O=C(C[C@H]1C=C[C@H](NC(=O)CN2CCOCC2)[C@@H](CO)O1)NCc1cccc(F)c1`, the inhibition is 2.82%.
As for `CCCC#Cc1ccc([C@@H]2[C@@H](CO)N3C(=O)CN(C(=O)Nc4ccc(F)cc4)C[C@@H]23)cc1`, the figure is 5.06%.
The figure for `CN1CCN(C(=O)C[C@@H]2C=C[C@@H](NS(=O)(=O)c3cccc(F)c3)[C@@H](CO)O2)CC1` is 103% (active); for `CC(C)(O)C#Cc1ccc([C@H]2[C@H]3CN(C(=O)c4ccncc4)CCCCN3[C@H]2CO)cc1` it is -11.2%.
As for `CC(C)CC#Cc1ccc([C@H]2[C@H]3CN(C(=O)c4cnccn4)CC(=O)N3[C@H]2CO)cc1`, the figure is 1.39%; as for `C[C@@H]1CN([C@@H](C)CO)C(=O)c2cc(NC(=O)c3ccncc3)ccc2O[C@H]1CN(C)Cc1ccc(C(=O)O)cc1`, 3.13%.
For `O=C(NC1CCCCC1)[C@@H]1[C@@H](CO)[C@@H]2Cn3c(cccc3=O)[C@@H]2N1C(=O)CC1CC1`, the inhibition is 1.5%.
The figure for `C=C[C@H](OC)[C@@H](O)c1ccc(OC)c(O)c1` is -5.17%; for `Cc1noc(C)c1S(=O)(=O)Nc1ccc2c(c1)C(=O)N([C@H](C)CO)C[C@H](C)[C@@H](CN(C)C(=O)CCC(F)(F)F)OCCCC[C@H](C)O2` it is -11.4%; for `CO[C@H]1CN(C)C(=O)c2cc(NC(=O)C3CC3)ccc2OC[C@H](C)N(C(=O)CN(C)C)C[C@H]1C` it is 99.6% (active).
Take `C[C@@H]1CN([C@H](C)CO)C(=O)c2cc(NC(=O)Cn3cnnn3)ccc2O[C@@H]1CN(C)CC1CC1`: the inhibition was 13.2%.
The figure for `O=C(N[C@H]1CC[C@@H](CCNS(=O)(=O)Cc2ccccc2)O[C@H]1CO)c1ccccc1F` is 106% (active); for `COc1cccc(NC(=O)c2ccc3c(SCC(=O)O)c4c(nc3c2)CCCC4)c1` it is 6.49%.
The figure for `CCn1c(=S)[nH]c2cc(S(=O)(=O)N3CCOCC3)ccc21` is -2.43%; for `O=C(C[C@H]1C=C[C@H](NC(=O)NC2CCCCC2)[C@H](CO)O1)NCc1ccccc1` it is 11.3%; for `CN1C(=O)c2cc(NC(=O)C3CCOCC3)ccc2OC[C@@H]2O[C@H](CC(=O)NCc3ccccc3F)CC[C@H]21` it is 4.38%.
As for `CO[C@@H]1CN(C)C(=O)c2cc(NC(=O)c3ccccc3)ccc2OC[C@H](C)N(C(=O)CN(C)C)C[C@H]1C`, the inhibition is -0.975%.
On to `C[C@@H]1CCCCO[C@@H](CN(C)C(=O)C2CCCCC2)[C@@H](C)CN([C@H](C)CO)C(=O)c2cc(NC(=O)c3ccccc3)ccc2O1`, for which the inhibition was 5.47%.
Consider `CN(C)C(=O)c1ccc(-c2ccc([C@@H]3[C@@H](CO)N4CCCCN(CC5CC5)C[C@H]34)cc2)cc1`, for which the inhibition was 11.7%.
Take `CC(C)C#Cc1ccc2c(c1)O[C@@H](CN(C)C(=O)NC(C)C)[C@H](C)CN([C@H](C)CO)S2(=O)=O`: the inhibition was 106% (active).
For the compound `CCCC(O)C#Cc1cnc2c(c1)C(=O)N([C@H](C)CO)C[C@H](C)[C@H](CN(C)S(=O)(=O)c1ccc(C#N)cc1)O2` (some centres not stated), the inhibition is -4.33%.
With `CO[C@H]1CN(C)C(=O)c2ccc(NS(C)(=O)=O)cc2OC[C@H](C)N(C(=O)C2CCC2)C[C@H]1C`, the inhibition is 3.67%.
`C[C@@H]1CN([C@H](C)CO)C(=O)c2cc(NC(=O)CCCCCC(=O)Nc3ccccc3N)ccc2O[C@H]1CN(C)C(=O)Nc1ccc(C(F)(F)F)cc1`: the inhibition was -13%.
Take `CCC(=O)N1CCCCN2[C@H](C1)[C@@H](c1ccc(/C=C/c3ccccc3)cc1)[C@@H]2CO`: the inhibition is 3.9%.
For `C[C@@H]1CN([C@@H](C)CO)C(=O)c2cccc(NC(=O)Nc3ccccc3)c2O[C@H]1CN(C)Cc1ccccc1`, the inhibition was -2.48%.
As for `C[C@@H](NC(=O)C[C@H]1C[C@@H]2c3cc(NC(=O)C4CCC4)ccc3O[C@@H]2[C@@H](CO)O1)c1ccccc1`, the figure is 8.72%.
`O=C(c1cnccn1)N1CC(=O)N2[C@H](C1)[C@@H](c1ccc(C#CC3CCCC3)cc1)[C@@H]2CO`: the inhibition is -1.65%.
Consider `Cn1cnc(S(=O)(=O)N2C[C@H](O)COC[C@@H]3O[C@H](CC(=O)NC4CCCC4)CC[C@H]32)c1`, for which the inhibition is 126% (active).
The figure for `O=C(C[C@@H]1CC[C@@H]2[C@H](COC[C@@H](O)CN2S(=O)(=O)c2ccccc2)O1)NCC1CCCCC1` is -4.89%; for `O=C(NCC1CC1)[C@H]1[C@H](CO)[C@H]2Cn3c(ccc(/C=C/c4ccccc4)c3=O)[C@@H]1N2C(=O)C1CCC1` it is 5.09%.
As for `COc1ccc(CN(C)C[C@@H]2OCCCC[C@H](C)Oc3ccc(NS(=O)(=O)c4ccc(F)cc4)cc3C(=O)N([C@@H](C)CO)C[C@@H]2C)cc1`, the figure is -2.85%.
The figure for `C[C@@H]1CN([C@H](C)CO)C(=O)c2cccc(NS(=O)(=O)c3ccc(Cl)cc3)c2O[C@H]1CN(C)C(=O)NC1CCCCC1` is 3.25%; for `Cc1ccc(CN(C)C[C@H]2OCc3cn(nn3)CCCC(=O)N([C@@H](C)CO)C[C@H]2C)cc1` it is -1.4%.
